# Activity calls are given as the source filed them. The rule behind the calls is not given here.
# Experiments:
# [1] = tested on: Candida albicans; assay: Antifungal activity against Candida albicans after 48 hrs by CLSI-M27-A3 method; assay type: functional
# [2] = tested on: Aspergillus fumigatus; assay: Antifungal activity against Aspergillus fumigatus after 48 hrs by CLSI-M27-A3 method; assay type: functional
# [3] = tested on: Aspergillus niger; assay: Antifungal activity against Aspergillus niger after 48 hrs by CLSI-M27-A3 method; assay type: functional
# [4] = tested on: Pichia kudriavzevii; assay: Antifungal activity against Candida krusei after 48 hrs by CLSI-M27-A3 method; assay type: functional
# [5] = Chemical stability of compound in phosphate buffer saline assessed as hydrolysis after 4 hrs by HPLC analysis; assay type: physicochemical
# In short: (§1)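 Conjugate incubated in phosphate-buffered saline; samples taken at 4 h and after prolonged incubation to 24 h; percent hydrolysis determined by HPLC.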
# [6] = Solubility of compound in saline by HPLC analysis; assay type: physicochemical
# [7] = tested on: MEF; assay: Cytotoxicity against mouse MEF cells assessed as cell viability after 24 hrs by MTT assay; assay type: cell-based
# [8] = tested on: Aspergillus flavus; assay: Antifungal activity against Aspergillus flavus after 48 hrs by CLSI-M27-A3 method; assay type: functional
# [9] = Toxicity against human RBC assessed as hemolytic activity at 6 ug/ml after 1 to 21 hrs; assay type: cell-based; conditions: erythrocyte
# [10] = tested on: Rhizopus arrhizus; assay: Antifungal activity against Rhizopus oryzae after 48 hrs by CLSI-M27-A3 method; assay type: functional
# [11] = Toxicity in iv dosed ICR mouse; assay type: organism-based; conditions: in vivo
# [12] = Chemical stability of compound in phosphate buffer saline assessed as hydrolysis after 24 hrs by HPLC analysis; assay type: physicochemical; conditions: read-out: Drug degradation; in short: as §1
# [13] = tested on: Aspergillus terreus; assay: Antifungal activity against Aspergillus terreus after 48 hrs by CLSI-M27-A3 method; assay type: functional
# [14] = tested on: Candida albicans; assay: Antifungal activity against Candida albicans CBS 562 infected in ICR mouse assessed as fungal burden in mouse kidney at 1 mg/kg after 24 hrs; assay type: functional, organism-based
# [15] = tested on: Candida albicans; assay: Antifungal activity against Candida albicans CBS 562 infected in ICR mouse assessed as fungal burden in mouse kidney at 7 mg/kg after 24 hrs; assay type: functional, organism-based
# [16] = tested on: Candida albicans; assay: Antifungal activity against Candida albicans CBS 562 infected in ICR mouse assessed as fungal burden in mouse kidney at 1.75 mg/kg after 24 hrs; assay type: functional, organism-based
# [17] = Fraction unbound in ICR mouse plasma by HPLC analysis; assay type: ADME, cell-free
# [18] = tested on: Candida albicans; assay: Antifungal activity against Candida albicans CBS 562 infected in ICR mouse assessed as increase in survival rate of animal at 7 mg/kg after 24 days; assay type: functional, organism-based
# [19] = Elimination rate constant in ICR mouse at 1 mg/kg, iv by HPLC analysis; assay type: ADME, organism-based; conditions: in vivo
# [20] = tested on: Candida albicans; assay: Antifungal activity against Candida albicans CBS 562 infected in ICR mouse assessed as fungal burden in mouse spleen at 7 mg/kg after 24 hrs; assay type: functional, organism-based
# [21] = tested on: Mus musculus; assay: Metabolic stability in ICR mouse at 1 mg/kg, iv after 48 hrs by HPLC analysis; assay type: ADME, organism-based; conditions: in vivo
# [22] = Elimination half life in ICR mouse at 1 mg/kg, iv by HPLC analysis; assay type: ADME, organism-based; conditions: in vivo, read-out: beta t1/2 (converted)
# [23] = Volume of distribution in ICR mouse at 1 mg/kg, iv after 24 hrs by HPLC analysis; assay type: ADME, organism-based; conditions: in vivo
# [24] = tested on: Candida albicans; assay: Antifungal activity against Candida albicans CBS 562 infected in ICR mouse assessed as fungal burden in mouse spleen at 1.75 mg/kg after 24 hrs; assay type: functional, organism-based
# [25] = tested on: Candida albicans; assay: Antifungal activity against Candida albicans CBS 562 infected in ICR mouse assessed as increase in survival rate of animal at 3.5 mg/kg after 24 days; assay type: functional, organism-based
# [26] = tested on: Mus musculus; assay: AUC(0 to 24 hrs) in ICR mouse at 1 mg/kg, iv after 24 hrs by HPLC analysis; assay type: ADME, organism-based; design: dose 1 mg/kg, time < 24 hr, route intravenous; conditions: in vivo
# [27] = tested on: Candida albicans; assay: Antifungal activity against Candida albicans CBS 562 assessed as viable cells at 2 times MIC after 2 hrs by time kill analysis relative to control; assay type: functional
# [28] = tested on: Mus musculus; assay: Metabolic stability in ICR mouse assessed as hydrolysis at 1 mg/kg, iv after 24 hrs by HPLC analysis; assay type: ADME, organism-based; conditions: in vivo
# [29] = tested on: Candida albicans; assay: Antifungal activity against Candida albicans CBS 562 infected in ICR mouse assessed as increase in survival rate of animal at 1.75 mg/kg after 24 days; assay type: functional, organism-based
# [30] = Mean residence time(0 to 24 hrs) in ICR mouse at 7.5 mg/kg, iv after 24 hrs by HPLC analysis; assay type: ADME, organism-based; conditions: in vivo
# [31] = tested on: Candida albicans; assay: Antifungal activity against Candida albicans CBS 562 infected in ICR mouse assessed as fungal burden in mouse spleen at 3.5 mg/kg after 24 hrs; assay type: functional, organism-based
# [32] = tested on: Candida albicans; assay: Antifungal activity against Candida albicans CBS 562 infected in ICR mouse assessed as increase in survival rate of animal at 1 mg/kg after 24 days; assay type: functional, organism-based
# [33] = tested on: Candida albicans; assay: Antifungal activity against Candida albicans CBS 562 infected in ICR mouse assessed as fungal burden in mouse kidney at 3.5 mg/kg after 24 hrs; assay type: functional, organism-based
# [34] = Clearance in ICR mouse at 1 mg/kg, iv after 24 hrs by HPLC analysis; assay type: ADME, organism-based; conditions: in vivo
# [35] = tested on: Candida albicans; assay: Antifungal activity against Candida albicans CBS 562 infected in ICR mouse assessed as fungal burden in mouse spleen at 1 mg/kg after 24 hrs; assay type: functional, organism-based
# [36] = Elimination half life in ICR mouse at 7.5 mg/kg, iv by HPLC analysis; assay type: ADME, organism-based; conditions: in vivo, read-out: beta t1/2 (converted)
# [37] = Volume of distribution in ICR mouse at 7.5 mg/kg, iv after 24 hrs by HPLC analysis; assay type: ADME, organism-based; conditions: in vivo
# [38] = tested on: MEF; assay: Cytotoxicity against mouse MEF cells assessed as cell viability at 1000 ug/ml after 24 hrs by MTT assay; assay type: cell-based
# [39] = Mean residence time(0 to 24 hrs) in ICR mouse at 1 mg/kg, iv after 24 hrs by HPLC analysis; assay type: ADME, organism-based; conditions: in vivo
# [40] = tested on: Serum; assay: Metabolic stability in mouse serum assessed as hydrolysis after 24 hrs by HPLC analysis; assay type: ADME
# [41] = tested on: Mus musculus; assay: Metabolic stability in ICR mouse at 7.5 mg/kg, iv after 48 hrs by HPLC analysis; assay type: ADME, organism-based; conditions: in vivo
# [42] = Clearance in ICR mouse at 7.5 mg/kg, iv after 24 hrs by HPLC analysis; assay type: ADME, organism-based; conditions: in vivo
# [43] = tested on: Mus musculus; assay: Metabolic stability in ICR mouse assessed as hydrolysis at 7.5 mg/kg, iv after 24 hrs by HPLC analysis; assay type: ADME, organism-based; conditions: in vivo
# [44] = Elimination rate constant in ICR mouse at 7.5 mg/kg, iv by HPLC analysis; assay type: ADME, organism-based; conditions: in vivo
# [45] = AUC(0 to 24 hrs) in ICR mouse at 7.5 mg/kg, iv after 24 hrs by HPLC analysis; assay type: ADME, organism-based; design: time < 24 hr, dose 7.5 mg/kg, route intravenous; conditions: in vivo
smiles,measurement,setting,value
C[C@@H]1[C@H](O)[C@@H](C)/C=C/C=C/C=C/C=C/C=C/C=C/C=C/[C@H](O[C@@H]2O[C@H](C)[C@@H](O)[C@H](NC(=O)CCOCCOCCOCCOCCOCCOCCOCCOCCN)[C@@H]2O)C[C@@H]2O[C@](O)(C[C@@H](O)C[C@@H](O)[C@H](O)CC[C@@H](O)C[C@@H](O)CC(=O)O[C@H]1C)C[C@H](O)[C@H]2C(=O)O,MFC,[1],4 µg/mL
same,MIC,[1],1 µg/mL
same,MFC,[2],4 µg/mL
same,MIC,[2],4 µg/mL
same,MFC,[3],1 µg/mL
same,MIC,[3],1 µg/mL
same,MFC,[4],8 µg/mL
same,MIC,[4],4 µg/mL
same,Stability,[5],Stable
same,solubility,[6],5500 µg/mL
same,IC50,[7],280 µg/mL
same,MFC,[8],4 µg/mL
same,MIC,[8],4 µg/mL
same,Activity,[9],Toxic
same,MFC,[10],8000 µg/mL
same,MIC,[10],8 µg/mL
same,MTD,[11],22 mg/kg
same,degraded at 24 h,[12],0.5%
same,MFC,[13],32 µg/mL
same,MIC,[13],32 µg/mL
C[C@@H]1[C@H](O)[C@@H](C)/C=C/C=C/C=C/C=C/C=C/C=C/C=C/[C@H](O[C@@H]2O[C@H](C)[C@@H](O)[C@H](N)[C@@H]2O)C[C@@H]2O[C@](O)(C[C@@H](O)C[C@@H](O)[C@H](O)CC[C@@H](O)C[C@@H](O)CC(=O)O[C@H]1C)C[C@H](O)[C@H]2C(=O)O [AMPHOTERICIN B],Activity,[14],Active
same,Activity,[15],Active
same,MFC,[1],0.5 µg/mL
same,MIC,[1],0.25 µg/mL
same,MFC,[2],0.5 µg/mL
same,MIC,[2],0.25 µg/mL
same,Activity,[16],Active
same,fraction unbound,[17],0.11
same,MFC,[3],0.5 µg/mL
same,MIC,[3],0.5 µg/mL
same,MFC,[4],1 µg/mL
same,MIC,[4],0.5 µg/mL
same,Activity,[18],Active
same,solubility,[6],< 1 µg/mL
same,k el,[19],1.19e-05 s⁻¹
same,IC50,[7],6.6 µg/mL
same,Activity,[20],Active
same,Stability,[21],Unstable
same,half-life,[22],16 h
same,MFC,[8],0.5 µg/mL
same,MIC,[8],0.5 µg/mL
same,Vd,[23],0.006 L
same,Activity,[24],Active
same,Activity,[25],Active
same,AUC,[26],63.983 µg·h/mL
same,Activity,[27],100%
same,Stability,[28],Stable
same,Activity,[29],Active
same,MRT last,[30],9.66 h
same,Activity,[9],Toxic
same,Activity,[31],Active
same,Activity,[32],Active
same,MFC,[10],250 µg/mL
same,MIC,[10],0.25 µg/mL
same,Activity,[33],Active
same,MTD,[11],1.1 mg/kg
same,clearance,[34],0.00417 mL/min
same,MFC,[13],4 µg/mL
same,MIC,[13],2 µg/mL
same,Activity,[35],Active
COC(=O)[C@H]1[C@@H]2C[C@@H](O[C@@H]3O[C@H](C)[C@@H](O)[C@H](NC(=O)CCOCCOCCOCCOCCOCCOCCOCCOCCN)[C@@H]3O)/C=C/C=C/C=C/C=C/C=C/C=C/C=C/[C@H](C)[C@@H](O)[C@@H](C)[C@H](C)OC(=O)C[C@H](O)C[C@H](O)CC[C@@H](O)[C@H](O)C[C@H](O)C[C@](O)(C[C@@H]1O)O2,Activity,[14],Active
same,Activity,[15],Active
same,half-life,[36],3.15 h
same,MFC,[1],2 µg/mL
same,MIC,[1],1 µg/mL
same,MFC,[2],2 µg/mL
same,MIC,[2],1 µg/mL
same,Activity,[16],Active
same,Vd,[37],0.002 L
same,fraction unbound,[17],0.9
same,MFC,[3],2 µg/mL
same,MIC,[3],2 µg/mL
same,MFC,[4],4 µg/mL
same,MIC,[4],2 µg/mL
same,Stability,[5],Stable
same,Activity,[18],Active
same,solubility,[6],700 µg/mL
same,Activity,[38],Non-toxic
same,MRT last,[39],5.43 h
same,Stability,[40],Stable
same,Activity,[20],Active
same,Stability,[41],Unstable
same,clearance,[42],0.00847 mL/min
same,MFC,[8],2 µg/mL
same,MIC,[8],2 µg/mL
same,Stability,[43],Stable
same,Activity,[24],Active
same,Activity,[25],Active
same,Activity,[27],100%
same,Activity,[29],Active
same,Activity,[9],Non-toxic
same,Activity,[31],Active
same,Activity,[32],Active
same,k el,[44],6.11e-05 s⁻¹
same,AUC(0-t) at 24 h,[45],421 µg·h/mL
same,MFC,[10],4000 µg/mL
same,MIC,[10],4 µg/mL
same,Activity,[33],Active
same,MTD,[11],42 mg/kg
same,degraded at 24 h,[12],0.8%
same,MFC,[13],16 µg/mL
same,MIC,[13],16 µg/mL
same,Activity,[35],Active

# Reference: ChEMBL document CHEMBL3785075, “Novel Water-Soluble Amphotericin B-PEG Conjugates with Low Toxicity and Potent in Vivo Efficacy” (J Med Chem, 2016)
